From article PMC6988732 (The Biochemical journal, 2013)
Where a chain is given by its changes, count along the chain named. “And” between values parts separate entries of the source, which are not always exact repeats. Equal values may be shown once.

Legend:
Assay in all cases: [3H]PDBu binding assay
PKCθC1B T243A = target: T1, PKCθC1B T243A (Mus musculus, UniProt Q02111, T243A)
T1 sequence (Q02111 232-281 T243A): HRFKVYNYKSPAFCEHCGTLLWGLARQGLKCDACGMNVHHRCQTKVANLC
Summary of the method: (§1)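 GST-cleaved mouse PKCθ C1B (residues 232–281), E. coli-expressed, affinity/gel-filtration purified. PEG-precipitation [3H]PDBu binding; Kd from saturable plus linear non-specific fit. Ki: [3H]PDBu at 2–5-fold each construct's Kd, DOG or SAG 1–100000 nM, dried from chloroform with phospholipid, sonicated. PS dependence: total phospholipid 100 μg/ml, PS 0–100%, remainder PC, relative to 100% PS. Means ± S.E.M., three independent experiments.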

PKCθC1B Y239A = target: T2, PKCθC1B Y239A (Mus musculus, UniProt Q02111, Y239A)
T2 sequence (Q02111 232-281 Y239A): T1 sequence (Q02111 232-281 T243A) with Y8A, A12T
Summary of the method: as §1

PKCθC1B W253G = target: T3, PKCθC1B W253G (Mus musculus, UniProt Q02111, W253G)
T3 sequence (Q02111 232-281 W253G): T1 sequence (Q02111 232-281 T243A) with A12T, W22G

PKCθC1B wild-type = target: T4, PKCθC1B wild-type (Mus musculus, UniProt Q02111)
T4 sequence (Q02111 232-281): T1 sequence (Q02111 232-281 T243A) with A12T
Summary of the method: as §1

PKCθC1B Q258G = target: T5, PKCθC1B Q258G (Mus musculus, UniProt Q02111, Q258G)
T5 sequence (Q02111 232-281 Q258G): T1 sequence (Q02111 232-281 T243A) with A12T, Q27G
Summary of the method: as §1

PKCθC1B L255G = target: T6, PKCθC1B L255G (Mus musculus, UniProt Q02111, L255G)
T6 sequence (Q02111 232-281 L255G): T1 sequence (Q02111 232-281 T243A) with A12T, L24G
Summary of the method: as §1

CCCCC/C=C\C/C=C\C/C=C\C/C=C\CCCC(=O)OC(CO)COC(=O)CCCCCCCCCCCCCCCCC (stereo not drawn) [SAG, sn-1-stearoyl 2-arachidonyl glycerol]
Ki/Kd (PKCθC1B T243A; PKCθ C1B T243A, Ki of the diacylglycerol over Kd of PDBu): 9
Ki (PKCθC1B T243A; PKCθ C1B T243A, competition of [3H]PDBu binding, mean ± S.E.M.): 5.5 ± 1.5 nM
reduction in binding affinity compared with the wild-type (PKCθC1B T243A; T243A vs wild-type PKCθC1B (Kd for PDBu, Ki for DOG/SAG)): 0.63 fold
Ki/Kd (PKCθC1B Y239A; PKCθ C1B Y239A, Ki of the diacylglycerol over Kd of PDBu): 11
Ki (PKCθC1B Y239A; PKCθ C1B Y239A, competition of [3H]PDBu binding, mean ± S.E.M.): 35.1 ± 5.1 nM
reduction in binding affinity compared with the wild-type (PKCθC1B Y239A; Y239A vs wild-type PKCθC1B (Kd for PDBu, Ki for DOG/SAG)): 4.13 fold
Ki/Kd (PKCθC1B W253G; PKCθ C1B W253G, Ki of the diacylglycerol over Kd of PDBu): 92
Ki (PKCθC1B W253G; PKCθ C1B W253G, competition of [3H]PDBu binding, mean ± S.E.M.): 271 ± 22 nM
reduction in binding affinity compared with the wild-type (PKCθC1B W253G; W253G vs wild-type PKCθC1B (Kd for PDBu, Ki for DOG/SAG)): 31.1 fold and 31 fold
stronger binding affinity for SAG than for DOG (PKCθC1B wild-type; C1B domain of PKCθ): 2 fold
Ki/Kd (PKCθC1B wild-type; PKCθ C1B WT, Ki of the diacylglycerol over Kd of PDBu): 22
Ki (PKCθC1B wild-type; PKCθ C1B WT, competition of [3H]PDBu binding, mean ± S.E.M.): 8.7 ± 2 nM
Ki/Kd (PKCθC1B Q258G; PKCθ C1B Q258G, Ki of the diacylglycerol over Kd of PDBu): 3
Ki (PKCθC1B Q258G; PKCθ C1B Q258G, competition of [3H]PDBu binding, mean ± S.E.M.): 2260 ± 330 nM
reduction in binding affinity compared with the wild-type (PKCθC1B Q258G; Q258G vs wild-type PKCθC1B (Kd for PDBu, Ki for DOG/SAG)): 260 fold
reduction in binding affinity compared with the wild-type (PKCθC1B L255G; L255G vs wild-type PKCθC1B (Kd for PDBu, Ki for DOG/SAG)): 8.16 fold
Ki/Kd (PKCθC1B L255G; PKCθ C1B L255G, Ki of the diacylglycerol over Kd of PDBu): 16
Ki (PKCθC1B L255G; PKCθ C1B L255G, competition of [3H]PDBu binding, mean ± S.E.M.): 71 ± 10 nM
